Results from ChEMBL document CHEMBL1255526, “Fused tricyclic pyrrolizinones that exhibit pseudo-irreversible blockade of the NK1 receptor” (Bioorg Med Chem Lett, 2010).

Experiments:
Substance-P receptor [1] = target: T1, Substance-P receptor (Homo sapiens, UniProt P25103); test: Antagonist activity at human recombinant NK1 receptor expressed in CHO cells assessed as remaining substance P level at 100 nM after 30 mins by [H3]-inositol phosphate release assay; format: functional, cell-based
How it was run: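 CHO cells with recombinant human NK1 receptor, 2.5 × 10⁴ per well, plated overnight, then prelabelled overnight at 37 °C with [3H]-myo-inositol (10–25 Ci/mmol) in inositol-free medium with 0.02% BSA. LiCl 10 mM in HEPES-buffered inositol-free DMEM, 15 min. Antagonist at 100 nM or DMSO for 30 min, then substance P for 30 min. Stopped with formic acid. [3H]-inositol phosphate captured on yttrium silicate SPA beads, 2 h. Reported as % substance P response remaining.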

[2] = target: T2, Nuclear receptor subfamily 1 group I member 2 (Homo sapiens, UniProt O75469); test: Inhibition of human PXR induction
T2 sequence (O75469 whole entry): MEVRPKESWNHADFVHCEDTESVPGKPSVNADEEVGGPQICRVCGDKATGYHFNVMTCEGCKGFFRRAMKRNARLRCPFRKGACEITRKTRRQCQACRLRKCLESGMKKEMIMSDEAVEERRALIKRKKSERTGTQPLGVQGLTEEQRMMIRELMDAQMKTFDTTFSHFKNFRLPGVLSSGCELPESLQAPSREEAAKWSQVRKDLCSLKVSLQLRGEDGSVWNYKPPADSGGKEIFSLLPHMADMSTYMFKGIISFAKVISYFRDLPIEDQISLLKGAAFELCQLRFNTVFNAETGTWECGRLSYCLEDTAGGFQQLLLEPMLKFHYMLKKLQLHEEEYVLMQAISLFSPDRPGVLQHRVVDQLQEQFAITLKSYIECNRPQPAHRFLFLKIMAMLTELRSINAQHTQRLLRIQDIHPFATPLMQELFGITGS

[3] = target: T3, PXR (nuclear receptor subfamily 1 group I member 2) (Homo sapiens, UniProt O75469); test: Inhibition of human PXR induction at 10 uM
T3 sequence (O75469 whole entry): T2 sequence (O75469 whole entry)
How it was run: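 Human PXR induction measured at 10 µM compound, expressed as % of maximal induction.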

[4] = Binding affinity to potassium channel IKr
[5] = Binding affinity to calcium channel
How it was run: (§1)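 Ion channel binding assay; IC50 values calculated for sodium channel and for calcium channel (Dlz site).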

[6] = Binding affinity to sodium channel; how it was run: as §1
Meriones unguiculatus [7] = test: Inhibition of GR-73632-induced foot tapping in Mongolian gerbil at 3 mg/kg after 24 hrs; format: functional
How it was run: (§2)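 Gerbils given antagonist at the dose and pretreatment time shown (1 mg/kg at 1 h, 3 mg/kg at 24 h); foot tapping then induced with the NK1 agonist GR73632. Read-out is % inhibition of tapping; ED50 or ID50 from dose–response.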

Meriones unguiculatus [8] = species: Meriones unguiculatus; test: Inhibition of GR-73632-induced foot tapping in Mongolian gerbil after 24 hrs; format: functional; details: read-out: ED50; how it was run: as §2
Substance-P receptor [9] = target: T1, Substance-P receptor; test: Displacement of [125I]substance P from human NK1 receptor expressed in CHO cells; format: cell-based
How it was run: (§3)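 Radioligand binding: [125I]substance P displaced from human NK1 receptor expressed in CHO cells; IC50 determined. Also run with 50% serum added (human, dog, rhesus, rat or gerbil) to measure the serum shift.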

Substance-P receptor [10] = target: T1, Substance-P receptor; test: Displacement of [125I]substance P from human NK1 receptor expressed in CHO cells in presence of 50% human serum; format: cell-based; how it was run: as §3
Meriones unguiculatus [11] = test: Inhibition of GR-73632-induced foot tapping in Mongolian gerbil at 1 mg/kg after 1 hr; format: functional; how it was run: as §2

T1 sequence (P25103 whole entry): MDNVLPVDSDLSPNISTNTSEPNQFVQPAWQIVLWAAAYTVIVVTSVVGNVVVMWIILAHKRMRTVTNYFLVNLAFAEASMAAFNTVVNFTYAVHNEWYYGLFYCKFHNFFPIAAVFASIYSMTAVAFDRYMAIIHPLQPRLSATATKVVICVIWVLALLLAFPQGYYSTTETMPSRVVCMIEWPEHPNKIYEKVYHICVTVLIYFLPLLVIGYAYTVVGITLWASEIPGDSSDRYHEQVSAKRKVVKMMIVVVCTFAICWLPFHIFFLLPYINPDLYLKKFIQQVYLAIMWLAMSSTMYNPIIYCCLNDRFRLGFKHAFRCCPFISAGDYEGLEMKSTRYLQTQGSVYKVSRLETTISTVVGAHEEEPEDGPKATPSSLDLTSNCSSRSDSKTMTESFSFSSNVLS

Compound | Activity (Substance-P receptor [1]) [%] | IC50 [2] [nM] | Emax at 10 µM [3] [%] | IC50 [4] [nM] | IC50 [5] [nM] | IC50 [6] [nM] | inhibition in vivo at 3 mg/kg (Meriones unguiculatus [7]) [%] | ED50 (Meriones unguiculatus [8]) [mg/kg] | IC50 (Substance-P receptor [9]) [nM] | IC50 (Substance-P receptor [10]) [nM] | inhibition in vivo at 1 mg/kg (Meriones unguiculatus [11]) [%]
C[C@@H](O[C@H]1CN2C(=O)CC(N)[C@H]2[C@@H]1c1ccc(F)cc1)c1cc(C(F)(F)F)cc(C(F)(F)F)c1 (stereo partly specified) | 75 | > 25000 | 1 | 9500 | 1880 | 7720 | 100 | 0.92 | – | – | –
C[C@@H](O[C@H]1CN2C(=O)[C@H]3C[C@](C)(O)C[C@H]3[C@H]2[C@@H]1c1ccc(F)cc1)c1cc(C(F)(F)F)cc(C(F)(F)F)c1 | 24 | – | – | – | – | – | – | – | 0.066 | 1.2 | –
CC(O[C@H]1CN2C(=O)[C@@H]3CC(N)C[C@@H]3[C@H]2[C@@H]1c1ccc(F)cc1)c1cc(C(F)(F)F)cc(C(F)(F)F)c1 (single isomer, unassigned) | 61 | – | – | – | – | – | – | – | 0.66 | 13 | –
CC[C@@]1(O)C[C@H]2[C@H]3[C@H](c4ccc(F)cc4)[C@@H](O[C@H](C)c4cc(C(F)(F)F)cc(C(F)(F)F)c4)CN3C(=O)[C@H]2C1 | 31 | – | – | – | – | – | – | – | 0.21 | 2.3 | –
C[C@@H](O[C@H]1CN2C(=O)[C@H]3C[C@@H](NCc4ccccc4)C[C@H]3[C@H]2[C@@H]1c1ccc(F)cc1)c1cc(C(F)(F)F)cc(C(F)(F)F)c1 | 2 | > 25000 | 0 | 280 | 140 | – | 100 | 0.47 | 0.17 | 1.8 | –
CC[C@]1(O)C[C@H]2[C@H]3[C@H](c4ccc(F)cc4)[C@@H](O[C@H](C)c4cc(C(F)(F)F)cc(C(F)(F)F)c4)CN3C(=O)[C@H]2C1 | 4 | 3300 | 51 | 1770 | 8420 | – | 100 | 0.06 | 0.16 | 1.7 | –
C[C@@H](O[C@H]1CN2C(=O)[C@@H]3C[C@H](NCc4ccccc4)C[C@@H]3[C@H]2[C@@H]1c1ccc(F)cc1)c1cc(C(F)(F)F)cc(C(F)(F)F)c1 | 94 | – | – | – | – | – | – | – | 1.2 | 13 | –
C[C@@H](O[C@H]1CN2C(=O)[C@H]3C[C@H](O)C[C@H]3[C@H]2[C@@H]1c1ccc(F)cc1)c1cc(C(F)(F)F)cc(C(F)(F)F)c1 | 35 | – | – | – | – | – | – | – | 0.08 | 1.7 | –
C[C@@H](O[C@H]1CN2C(=O)C3CN(C4=CC(=O)CC4)CC3[C@H]2[C@@H]1c1ccc(F)cc1)c1cc(C(F)(F)F)cc(C(F)(F)F)c1 (single isomer, unassigned) | 11 | – | – | – | – | – | – | – | – | – | –
C[C@@H](O[C@H]1CN2C(=O)C3CNCC3[C@H]2[C@@H]1c1ccc(F)cc1)c1cc(C(F)(F)F)cc(C(F)(F)F)c1 (single isomer, unassigned) [FIRST ELUDED ISOMER] | – | – | – | – | – | – | – | – | 1.5 | 15 | –
C[C@@H](O[C@H]1CN2C(=O)C3CNCC3[C@H]2[C@@H]1c1ccc(F)cc1)c1cc(C(F)(F)F)cc(C(F)(F)F)c1 (single isomer, unassigned) | 46 | – | – | – | – | – | – | – | – | – | –
C[C@@H](O[C@H]1CN2C(=O)[C@@H]3C[C@@H](NCc4ccccc4)C[C@@H]3[C@H]2[C@@H]1c1ccc(F)cc1)c1cc(C(F)(F)F)cc(C(F)(F)F)c1 | 58 | – | – | – | – | – | 6 | – | 0.14 | 2.3 | 81
C[C@@H](O[C@H]1CN2C(=O)C3CN(C4=CC(=O)CC4)CC3[C@H]2[C@@H]1c1ccc(F)cc1)c1cc(C(F)(F)F)cc(C(F)(F)F)c1 (stereo in doubt; 18b) | 7 | – | – | – | – | – | – | – | – | – | –
C[C@@H](O[C@H]1CN2C(=O)C3CNCC3[C@H]2[C@@H]1c1ccc(F)cc1)c1cc(C(F)(F)F)cc(C(F)(F)F)c1 (stereo in doubt; 6b) [FIRST ELUDED ISOMER] | – | – | – | 2710 | 310 | – | 12 | – | 0.31 | 3.2 | –
C[C@@H](O[C@H]1CN2C(=O)[C@H]3C[C@H](NCc4ccccc4)C[C@H]3[C@H]2[C@@H]1c1ccc(F)cc1)c1cc(C(F)(F)F)cc(C(F)(F)F)c1 | 4 | > 25000 | 0 | 300 | 210 | 210 | 94 | – | 0.14 | 1.3 | –
C[C@@H](O[C@H]1CN2C(=O)C3CN(C4=CC(=O)CC4)CC3[C@H]2[C@@H]1c1ccc(F)cc1)c1cc(C(F)(F)F)cc(C(F)(F)F)c1 (stereo in doubt; 18b) [FIRST ELUDED ISOMER] | – | – | – | 730 | 4810 | – | – | – | 0.09 | 1 | 92
C[C@@H](O[C@H]1CN2C(=O)C3CNCC3[C@H]2[C@@H]1c1ccc(F)cc1)c1cc(C(F)(F)F)cc(C(F)(F)F)c1 (stereo in doubt; 6b) | 60 | – | – | – | – | – | – | – | – | – | –
C[C@@H](O[C@H]1CN2C(=O)[C@@H]3C[C@H](N)C[C@@H]3[C@H]2[C@@H]1c1ccc(F)cc1)c1cc(C(F)(F)F)cc(C(F)(F)F)c1 | 93 | – | – | – | – | – | – | – | 1.5 | 47 | –
C[C@@H](O[C@H]1CN2C(=O)[C@H]3C[C@@H](N)C[C@H]3[C@H]2[C@@H]1c1ccc(F)cc1)c1cc(C(F)(F)F)cc(C(F)(F)F)c1 | 6 | > 25000 | 0 | 990 | 1230 | 710 | 91 | – | 0.09 | 1 | –
C[C@@H](O[C@H]1CN2C(=O)[C@H]3C[C@H](N)C[C@H]3[C@H]2[C@@H]1c1ccc(F)cc1)c1cc(C(F)(F)F)cc(C(F)(F)F)c1 | 10 | > 25000 | 0 | 1730 | 590 | 520 | 100 | 1.33 | 0.11 | 1 | –
C[C@@H](O[C@H]1CN2C(=O)CC[C@H]2[C@@H]1c1ccc(F)cc1)c1cc(C(F)(F)F)cc(C(F)(F)F)c1 | 88 | 4800 | 50 | 5700 | 1580 | 1750 | 100 | 0.2 | – | – | –
C[C@@H](O[C@H]1CN2C(=O)C(N)C[C@H]2[C@@H]1c1ccc(F)cc1)c1cc(C(F)(F)F)cc(C(F)(F)F)c1 (stereo partly specified) | 59 | > 25000 | 7 | 6500 | 210 | 240 | 100 | 0.61 | – | – | –
C[C@@H](O[C@H]1CN2C(=O)[C@H]3C[C@@H](O)C[C@H]3[C@H]2[C@@H]1c1ccc(F)cc1)c1cc(C(F)(F)F)cc(C(F)(F)F)c1 | 3 | 4500 | 65 | – | – | – | 100 | – | 0.06 | 0.77 | 100
C[C@@H](O[C@H]1CN2C(=O)C3CN(C4=CC(=O)CC4)CC3[C@H]2[C@@H]1c1ccc(F)cc1)c1cc(C(F)(F)F)cc(C(F)(F)F)c1 (single isomer, unassigned) [FIRST ELUDED ISOMER] | – | – | – | 1430 | 8810 | – | 32 | – | 0.17 | 1.9 | –
